RGS4 act = potentiators or activators of RGS4; B-score at 10 µM; HEK293 M3R/inducible RGS4, carbachol calcium flux Fluo4; stronger effect = lower value; AID 463111; actives 0.92% (n = 310,000);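 active means B-score of the integrated calcium signal more than 4 SD below the library mean, with starting fluorescence not abnormally high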;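 further: negative B-score means reduced calcium response which marks RGS4 activation or potentiation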
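Also added: carbachol at ECmax as muscarinic agonist stimulus; Assay system: HEK293 cells with stable M3R and inducible RGS4; Timing: overnight RGS4 induction, 30 min dye load 37 °C, 20 min compound RT; Measured by: Fluo4-AM (2 µM) calcium-flux fluorescence, kinetic read.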
RGS4 block = inhibitors of human RGS4 | P49798 | B-score at 10 µM | HEK293 M3R/RGS4 inducible, Fluo-4 calcium flux; stronger effect = higher value; triggered by carbachol at its EC20 | actives 0.45% (n = 310,000);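 active means B-score, a plate-corrected calcium signal, over three deviations above library mean, with baseline fluorescence within five deviations of library mean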;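 further: RGS4 expression induced by doxycycline in cells with stable M3 receptor; B-score is computed from the integrated fluorescence ratio over baseline after carbachol; higher B-score means a larger calcium signal and so more RGS4 inhibition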
Target sequence (P49798 whole entry, looked up): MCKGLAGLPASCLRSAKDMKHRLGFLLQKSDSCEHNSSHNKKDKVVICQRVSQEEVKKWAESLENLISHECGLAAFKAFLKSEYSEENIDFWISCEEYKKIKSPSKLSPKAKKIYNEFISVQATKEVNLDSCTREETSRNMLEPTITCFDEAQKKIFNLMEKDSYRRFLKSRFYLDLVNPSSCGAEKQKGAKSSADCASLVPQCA
MrgX1 agonist = human MrgX1 receptor agonism, primary screen; MrgX1-HEK293 cells, Fluo-4 calcium fluorescence, agonist mode; stronger effect = higher value; B-score at 10 µM; actives 0.44% (n = 310,000); AID 588627;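 active means calcium response B-score plate-corrected fluorescence ratio at least 3 library SD, with starting fluorescence B-score inside 5 SD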
Target sequence (Q96LB2 whole entry, looked up): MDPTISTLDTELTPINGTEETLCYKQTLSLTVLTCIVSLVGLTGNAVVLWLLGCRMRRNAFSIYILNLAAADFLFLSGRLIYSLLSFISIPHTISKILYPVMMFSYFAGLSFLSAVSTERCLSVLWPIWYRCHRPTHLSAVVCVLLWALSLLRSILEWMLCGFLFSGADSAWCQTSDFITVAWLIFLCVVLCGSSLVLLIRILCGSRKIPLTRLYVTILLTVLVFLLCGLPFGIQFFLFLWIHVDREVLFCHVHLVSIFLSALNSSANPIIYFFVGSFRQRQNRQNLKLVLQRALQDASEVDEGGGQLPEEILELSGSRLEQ
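Assay system: stable human MrgX1 HEK293 cell line. Quantity: 15,000 cells per well. Schedule: cells plated overnight, dye loaded 0.5 h 37 °C, 0.5 h room temperature. Detection: Fluo-4 NW calcium-flux fluorescence, kinetic read. Read-out basis: peak-minus-minimum fluorescence over baseline, converted to B scores. Control set: positive and negative control wells on each plate.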
MrgX1 antag = human MrgX1 receptor antagonism, primary screen | actives 1.3% (n = 310,000) | B-score at 10 µM | MRGX1-HEK293 calcium flux, Fluo-4, BAM8-22 antagonism; stronger effect = lower value | AID 588676 | Q96LB2;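 active means calcium-response B-score plate-corrected more than 3 library SD below zero, starting fluorescence within 5 deviations, no agonist response on first addition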;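 further: peak minus trough fluorescence over baseline after final BAM8-22 challenge near maximal dose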
MrgX1 PAM = allosterically activates human MrgX1 receptor signaling. B-score at 10 µM. Q96LB2. actives 0.63% (n = 310,000). MrgX1-HEK293, Fluo-4 calcium flux, FDSS; stronger effect = higher value;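 active means plate-corrected calcium response at least 3 library SD above typical, normal starting fluorescence, not activating the receptor alone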;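 further: compound read alongside a low EC10 to EC30 dose of BAM8-22 agonist; peak minus trough fluorescence over baseline measured at the second addition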
RGS4 block valid = RGS4 inhibitor validation; shares compounds with RGS4 block; HEK293 M3R/RGS4, carbachol calcium Fluo-4 fluorescence; carbachol added at its EC20; 0 = buffer wells, 100 = carbachol control; calcium response, % at 10 µM; actives 65% (n = 1,700);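 active means duplicate-averaged calcium response above the buffer-only control mean plus 5 SD of those controls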;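 further: integrated fluorescence ratio F max minus min over baseline F0; higher response in RGS4-induced cells means RGS4 inhibition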
M3R Ca ctr = non-induced cell nonspecific activity of RGS4 inhibitors; shares compounds with RGS4 block; HEK293 M3R non-induced, carbachol calcium Fluo-4; submaximal (EC20) carbachol stimulus; buffer wells 0%, carbachol control wells 100%; activity (percent), % at 10 µM; actives 20% (n = 1,900); AID 493000; call rule not given here;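 further: RGS4 induction absent so cells express M3R without RGS4; higher means more calcium signal and flags a non-specific hit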
M3R basal Ca ctr = second RGS4 inhibitor counter-screen in uninduced cells lacking carbachol; HEK293 M3R/RGS4 non-induced, Fluo-4 calcium, no carbachol; normalised: buffer wells 0%, carbachol wells 100%; actives 22% (n = 1,900); shares compounds with RGS4 block; calcium response (agonist-mode artifact), % at 10 µM;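 active means duplicate-averaged calcium rise in uninduced cells above buffer wells' mean plus 5 SD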
Numbers stand for hits. Hits are enriched below; roughly 3.5% of the tested compounds scored in any of these assays.

How did CC1=NOC(=O)/C1=C/c1ccc(O)cc1 do in these assays?
RGS4 act: inactive; RGS4 block: 5.8; MrgX1 agonist: inactive; MrgX1 antag: inactive; MrgX1 PAM: inactive; RGS4 block valid: 12%; M3R Ca ctr: inactive; M3R basal Ca ctr: inactive

What do the screens show for `CC(=O)N1CC(=O)N=C1SCC(=O)Nc1nc(C)c(-c2ccccc2)s1`?
RGS4 act: inactive; RGS4 block: inactive; MrgX1 agonist: inactive; MrgX1 antag: inactive; MrgX1 PAM: inactive; RGS4 block valid: inactive; M3R Ca ctr: inactive; M3R basal Ca ctr: inactive

Results for CCOc1ccc(C2C(C#N)=C(N)SC(N)=C2C#N)c(OCC)c1 ?
RGS4 act: inactive; RGS4 block: inactive; MrgX1 agonist: inactive; MrgX1 antag: inactive; MrgX1 PAM: inactive

What do the screens show for `Cc1ccc(S(=O)(=O)N(C)/N=C2/C(=O)N(CC(=O)O)c3ccccc32)cc1`?
RGS4 act: inactive; RGS4 block: inactive; MrgX1 agonist: inactive; MrgX1 antag: inactive; MrgX1 PAM: inactive

What do the screens show for `Cc1ccc(Nc2nc(N)nc(CSc3nc4ccccc4s3)n2)cc1`?
RGS4 act: inactive; RGS4 block: 5.07; MrgX1 agonist: inactive; MrgX1 antag: inactive; MrgX1 PAM: inactive; RGS4 block valid: 8.0%; M3R Ca ctr: inactive; M3R basal Ca ctr: inactive

Results for Cc1ccccc1-n1c(=O)c2c(n3cnnc13)-c1ccccc1CC21CCCCC1 ?
RGS4 act: inactive; RGS4 block: inactive; MrgX1 agonist: inactive; MrgX1 antag: inactive; MrgX1 PAM: inactive

What do the screens show for `CCC(C)Oc1ccc(/C=C/c2[nH]c(=O)[nH]c(=O)c2[N+](=O)[O-])cc1OC` (configuration not stated)?
RGS4 act: inactive; RGS4 block: 5.6; MrgX1 agonist: inactive; MrgX1 antag: inactive; MrgX1 PAM: inactive; RGS4 block valid: 10%; M3R Ca ctr: inactive; M3R basal Ca ctr: 76%

What do the screens show for `O=S1(=O)c2cccc3cccc(c23)N1CCBr`?
RGS4 act: inactive; RGS4 block: inactive; MrgX1 agonist: inactive; MrgX1 antag: inactive; MrgX1 PAM: inactive

What do the screens show for `Cc1cc(C)n(-c2cc(C(C)(C)C)nc3c(-c4ccc(Cl)cc4)cnn23)n1`?
RGS4 act: inactive; RGS4 block: 8.56; MrgX1 agonist: inactive; MrgX1 antag: inactive; MrgX1 PAM: inactive; RGS4 block valid: 33.0%; M3R Ca ctr: inactive; M3R basal Ca ctr: inactive

What do the screens show for `O=C(c1ccc2ccccc2n1)N1CCN(Cc2c(F)cccc2Cl)CC1`?
RGS4 act: inactive; RGS4 block: inactive; MrgX1 agonist: inactive; MrgX1 antag: inactive; MrgX1 PAM: inactive

How did Cc1[nH]n(-c2ccc(Cl)cc2)c(=O)c1C=Nc1ccc(S(=O)(=O)N2CCOCC2)cc1 do in these assays?
RGS4 act: inactive; RGS4 block: 6.3; MrgX1 agonist: inactive; MrgX1 antag: inactive; MrgX1 PAM: inactive; RGS4 block valid: 32%; M3R Ca ctr: 55%; M3R basal Ca ctr: inactive

How did Cc1ccc(NC(=O)NCC2CCN(Cc3cccc(Cl)c3)CC2)c(Cl)c1 do in these assays?
RGS4 act: inactive; RGS4 block: inactive; MrgX1 agonist: inactive; MrgX1 antag: inactive; MrgX1 PAM: inactive

What do the screens show for `COc1ccc(C(=O)NCCOc2ccccc2Cl)c(OC)c1OC`?
RGS4 act: inactive; RGS4 block: inactive; MrgX1 agonist: inactive; MrgX1 antag: inactive; MrgX1 PAM: inactive

Results for O=C(Oc1cccc2cccnc12)c1ccc(Br)o1 ?
RGS4 act: inactive; RGS4 block: 4.65; MrgX1 agonist: inactive; MrgX1 antag: inactive; MrgX1 PAM: inactive; RGS4 block valid: 42.5%; M3R Ca ctr: inactive; M3R basal Ca ctr: inactive

What do the screens show for `CSc1n[nH]c2nc3c(c(=O)n12)C1(CCCCC1)Cc1ccccc1-3`?
RGS4 act: inactive; RGS4 block: 4.7; MrgX1 agonist: inactive; MrgX1 antag: inactive; MrgX1 PAM: inactive; RGS4 block valid: 12%; M3R Ca ctr: inactive; M3R basal Ca ctr: inactive

What do the screens show for `COc1ccccc1/C=N/OCC(=O)NCc1ccc2c(c1)OCO2`?
RGS4 act: inactive; RGS4 block: inactive; MrgX1 agonist: inactive; MrgX1 antag: inactive; MrgX1 PAM: inactive

How did COc1cc(/C=C2\S/C(=N/S(=O)(=O)c3ccccc3)NC2=O)c([N+](=O)[O-])cc1OC do in these assays?
RGS4 act: inactive; RGS4 block: 6.8; MrgX1 agonist: inactive; MrgX1 antag: inactive; MrgX1 PAM: inactive; RGS4 block valid: 30%; M3R Ca ctr: 68%; M3R basal Ca ctr: inactive

What do the screens show for `COC(=O)N1CCCc2cc(C)ccc21`?
RGS4 act: inactive; RGS4 block: inactive; MrgX1 agonist: inactive; MrgX1 antag: inactive; MrgX1 PAM: inactive

What do the screens show for `O=C(CBr)c1ccc([N+](=O)[O-])c(CS(=O)(=O)c2ccc(Cl)cc2)c1`?
RGS4 act: inactive; RGS4 block: inactive; MrgX1 agonist: inactive; MrgX1 antag: inactive; MrgX1 PAM: inactive

What do the screens show for `COc1cc(C2(c3ccc(O)c(OC)c3)C(=O)Nc3c(Br)cc(Br)cc32)ccc1O`?
RGS4 act: inactive; RGS4 block: inactive; MrgX1 agonist: inactive; MrgX1 antag: inactive; MrgX1 PAM: inactive; M3R Ca ctr: inactive; M3R basal Ca ctr: 34%

What do the screens show for `COC(=O)c1cc(=O)n(-c2ccc(F)cc2)c(=Nc2ccc(F)cc2)s1`?
RGS4 act: inactive; RGS4 block: 13; MrgX1 agonist: inactive; MrgX1 antag: inactive; MrgX1 PAM: inactive; RGS4 block valid: 30%; M3R Ca ctr: 54%; M3R basal Ca ctr: inactive

Results for COc1ccc(OC)c(NC(=O)Cc2coc3ccc(C)cc23)c1 ?
RGS4 act: inactive; RGS4 block: inactive; MrgX1 agonist: inactive; MrgX1 antag: inactive; MrgX1 PAM: inactive

Results for CC(NC(=O)/C(C#N)=C/c1ccc(Cl)c([N+](=O)[O-])c1)c1ccccc1 (configuration not stated) ?
RGS4 act: inactive; RGS4 block: 49; MrgX1 agonist: inactive; MrgX1 antag: inactive; MrgX1 PAM: 8.9; RGS4 block valid: 22%; M3R Ca ctr: inactive; M3R basal Ca ctr: 31%

Results for COc1ccc([N+](=O)[O-])cc1/C=N/Nc1nc(N2CCCCC2)nc(N2CCCCC2)n1 ?
RGS4 act: inactive; RGS4 block: 4.8; MrgX1 agonist: inactive; MrgX1 antag: inactive; MrgX1 PAM: inactive; RGS4 block valid: 10%; M3R Ca ctr: inactive; M3R basal Ca ctr: inactive

Source: PubChem
